Assay outcomes (PubChem BioAssay)
This is a sample that favours compounds with a hit; in the whole collection about 4.9% have one here.
WT yeast gro inh = growth inhibition of WT strain, primary screen, mitochondrial fusion inhibitor project, WT and mutant strains, chemical genetic; mitochondrial fusion phenotypic screen; AID 1362, 2008; 190,000 compounds, 2.1% hits; inhibition, % at 10 µM; in the data active means inhibition above about 58%; tested in S. cerevisiae
NPY1 pot ag = NPY-Y1 receptor potentiators or agonists, primary screen, cell-based; Neuropeptide Y receptor type 1 (Homo sapiens), P25929; NPY-Y1 expressing cells, potentiator/agonist activation; 220,000 compounds, 0.37% hits; activation, % at 3.6 µM; in the data active means activation above about 33%, passing the limit was not always enough;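 further: cells stimulated with NPY at EC10 then isoproterenol at EC100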
NPY Y1 blocker = NPY-Y1 receptor antagonists, primary screen, cell-based; HEK293-CNG Y1 cells, membrane potential fluorescence; NPY at EC95, then isoproterenol; Neuropeptide Y receptor type 1 (Homo sapiens), P25929; inhibition, % at 3.6 µM; 200,000 compounds, 1% hits; AID 1040, 2008;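 active means inhibition above the campaign mean inhibition of all tested compounds plus 3 SD, cut at about 20% in these data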
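Test system: HEK293 cells co-expressing NPY Y1 receptor and cyclic-nucleotide gated channel; Also added: NPY (25 nM), isoproterenol (1 µM), Ro 20-1724 (25 µM); Compound dosing: one concentration, 3.6 µM, in 0.4% DMSO; Timing: dye 3 h, compound 60 min room temperature, stimulation 45 min; Technique: Membrane-potential fluorescent dye readout.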
RAM inhibit = inhibitors of the yeast RAM network, primary screen, dse1pr::URA3 reporter, 5-FOA selection; S. cerevisiae dse1pr::URA3 reporter, 5-FOA growth OD615, 2 d; analog-sensitive cbk1-as2 kinase mutant strain; inhibition, % at 50 µM; 190,000 compounds, 1.8% hits;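 active means inhibition above a set limit, 3 SD over mean compound inhibition, cut at about 8.4% in these data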;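 further: inhibition rescues growth on 5-FOA so higher OD means more RAM inhibition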
NPY2 pot ag = NPY-Y2 potentiators or agonists, primary screen, cell-based. cells expressing NPY-Y2, potentiator/agonist read-out. activation, % at 3.6 µM. 220,000 compounds, 0.45% hits. AID 1359, 2008; in the data active means activation above about 27%;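 further: cells stimulated with NPY near EC25 plus isoproterenol at EC100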
Target sequence (P49146 whole entry, looked up): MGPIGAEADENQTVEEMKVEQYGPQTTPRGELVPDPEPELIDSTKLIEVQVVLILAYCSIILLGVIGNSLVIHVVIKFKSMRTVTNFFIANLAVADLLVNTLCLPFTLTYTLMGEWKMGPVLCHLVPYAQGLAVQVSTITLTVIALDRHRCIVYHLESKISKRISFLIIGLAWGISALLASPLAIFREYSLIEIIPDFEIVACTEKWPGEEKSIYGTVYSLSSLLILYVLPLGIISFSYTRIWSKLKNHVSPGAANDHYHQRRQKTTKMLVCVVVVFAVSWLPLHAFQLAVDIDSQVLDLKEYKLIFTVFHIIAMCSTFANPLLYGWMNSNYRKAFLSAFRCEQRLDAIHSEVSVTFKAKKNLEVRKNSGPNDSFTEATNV
NPY Y2 blocker = NPY-Y2 receptor antagonists, primary screen, cell-based. Neuropeptide Y receptor type 2 (Homo sapiens), P49146. 140,000 compounds, 0.99% hits. NPY-Y2 expressing cells, antagonist mode. AID 793, 2007. inhibition, % at 2.7 µM; in the data active means inhibition above about 17%
Of the large screens only hits and unclear results are named; the others gave an inactive call.

CC(C)(C)c1ccc(C(=O)NC(=S)NNC(=O)c2cccs2)cc1	WT yeast gro inh 77
Cc1ccc(Cn2nc3c(cc2=O)CCc2ccccc2-3)cc1	WT yeast gro inh 74 (no result: NPY Y2 blocker)
CCOc1ccccc1NC(=S)NCCc1ccccc1	WT yeast gro inh 74.2 (no result: NPY Y2 blocker)
COCCCn1c(=N)c(C(=O)NC2CCCCC2)cc2c(=O)n3ccccc3nc21	NPY Y2 blocker 20
COc1ccc(C(=O)Nc2ccc(Cl)cc2C(=O)NCCN2CCOCC2)cc1	WT yeast gro inh 71
O=C(NCC1CCCO1)c1ccc(NC(=O)C2CC=CCC2C(=O)O)cc1 (configuration not stated)	none
Cc1[nH]nc2c1C(c1ccc(N(C)C)cc1)C1=C(CC(C)(C)CC1=O)N2 (configuration not stated)	NPY Y1 blocker 20.5 (no result: NPY Y2 blocker)
O=[N+]([O-])c1ccc(C2CCCC/C2=N/OCc2ccccc2F)c([N+](=O)[O-])c1 (configuration not stated)	NPY Y1 blocker 21, NPY Y2 blocker 18
COCCCN(Cc1ccccn1)S(=O)(=O)Cc1ccccc1	none
CCOC(=O)c1c(NC(=O)COC(=O)c2cc(OC)c(OC)cc2[N+](=O)[O-])sc(C)c1CC	none
Clc1cccc(NCc2nnc(SCc3ccc(Cl)cc3Cl)o2)c1	WT yeast gro inh 62, RAM inhibit 8.4
Cc1ccc(Cl)cc1N1CCN(S(=O)(=O)c2cccc(S(=O)(=O)N3CCCC3)c2)CC1	none
Cc1ccc(Nc2c(-c3ccccc3O)nc3ncccn23)cc1	none (no result: WT yeast gro inh, NPY Y1 blocker, RAM inhibit, NPY Y2 blocker)
Cc1cc(S(=O)(=O)NC2CCCCC2)c(C)s1	none
CCN(CC(=O)NC1CCCCCC1)S(=O)(=O)c1ccccc1	none
O=C1c2ccccc2C(=O)N1CCCCN(C(=O)c1cc([N+](=O)[O-])cc([N+](=O)[O-])c1)c1ccc(Cl)cc1	none
COc1ccc(-n2c(SCC(=O)NCCC(C)C)nc3ccsc3c2=O)cc1	none
Cc1ccc(-c2cc(C(=O)Nc3nccs3)c3ccccc3n2)o1	none
OCCN1CCN(C(c2cccs2)c2ccc3cccnc3c2O)CC1 (configuration not stated)	none
COc1ccc(C(=O)NNC2=C(C(=O)C(F)(F)F)CCC2)cc1	none (no result: WT yeast gro inh, NPY Y1 blocker, RAM inhibit, NPY Y2 blocker)
COc1ccc(NS(=O)(=O)/C=C/c2ccccc2)cc1	none
CCCCOc1ccc(-c2cc(C(F)(F)F)c(C#N)c(SCC(=O)O)n2)cc1	RAM inhibit 8.4 (no result: NPY Y2 blocker)
CCSc1nnc(NC(=O)NC(CC)(C(F)(F)F)C(F)(F)F)s1	NPY1 pot ag 47
CCc1cc2c(=O)c(-c3nc4ccccc4[nH]3)coc2cc1OC(=O)N1CCOCC1	RAM inhibit 10.8
CSCCC(NC(=O)c1ccc([N+](=O)[O-])cc1Cl)C(=O)OCC(=O)NCCCc1ccccc1 (configuration not stated)	RAM inhibit 9.5
O=[N+]([O-])c1cccnc1N1CCC(c2cc(-c3cccc(C(F)(F)F)c3)n[nH]2)CC1	WT yeast gro inh 78
CN1/C(=C\C(=S)Nc2ccccc2)C(C)(C)c2ccccc21	WT yeast gro inh 61 (no result: NPY Y2 blocker)
Cc1ccc(O)c(C(=O)/C=C/c2ccc3c(c2)OCCO3)c1	WT yeast gro inh 60 (no result: NPY Y2 blocker)
Cc1[nH]c2ccccc2c1/C=N/Nc1ccc([N+](=O)[O-])cc1	NPY1 pot ag 65, NPY2 pot ag 56
CC1CN(c2oc(COc3ccc(Cl)cc3Cl)nc2C#N)CC(C)O1 (configuration not stated)	NPY Y1 blocker 29, NPY Y2 blocker 23
O=C(NO)c1ccc(C(=O)N(C2CCCCC2)C2CCCCC2)cc1	none
CN(C)c1nc(SCc2ccccc2Cl)nc2c1CCCC2	none
CC1CN(c2ncnc3c2c(-c2ccccc2)cn3-c2ccc(F)cc2)CC(C)O1 (configuration not stated)	WT yeast gro inh 75.2, RAM inhibit 8.7 (no result: NPY Y2 blocker)
CCSc1nc(N2CCOCC2)c2c(c1C#N)CCCC2	none
CCOc1ccc(Cl)cc1S(=O)(=O)N1CCN(c2ccc(F)cc2)CC1	RAM inhibit 9.0
COC(=O)C1=C(C)NC2=C(C(=O)CCC2)C1c1cccs1 (configuration not stated)	none
Clc1ccc(CSc2ncccn2)cc1	none
COc1cc(-c2noc(-c3cccc(Cl)c3)n2)cc(OC)c1OC	none
CCN(CC)CCN(Cc1cc2cc(C)ccc2[nH]c1=O)C(=S)NCc1ccco1	none
CCSc1ncc(/C=N/Nc2ccc(F)cc2)n1C	none
Cc1nn(C(=O)c2ccco2)c(C)c1Sc1ccccc1	none
COCCN1Cc2cccc(C(=O)Nc3cc(C)cc(C)c3)c2C1=O	none
CC1CCCCC1NC(=O)CCCn1c(=S)[nH]c2ccccc2c1=O (configuration not stated)	none (no result: NPY Y2 blocker)
CCC(C)(C)n1nnnc1C(c1ccc(OC)c(OC)c1)N1CCN(c2cccc(OC)c2)CC1 (configuration not stated)	NPY Y1 blocker 24, NPY Y2 blocker 22
COc1cc2cc(Br)cc(Br)c2nc1C	none
CCCCCc1ccc(C(=O)CCCC)c(=S)[nH]1	WT yeast gro inh 66 (no result: NPY Y2 blocker)
Cc1ccc(C(C(=O)NCC2CCCO2)N(Cc2ccccc2)C(=O)c2ccc(-c3ccccc3)[nH]2)o1 (configuration not stated)	WT yeast gro inh 68.5, RAM inhibit 10.1
Cc1cc(=O)oc2cc(OCC(=O)OCC(=O)NCCc3ccccc3)ccc12	RAM inhibit 9.2 (no result: NPY Y2 blocker)
Nc1cc(-c2ccccc2)nn1Cc1ccc(Cl)cc1	none
CCN(Cc1ccccc1)C(c1cccs1)c1nnnn1C1CCCCC1 (configuration not stated)	WT yeast gro inh 75.3, RAM inhibit 9.3
COc1ccc(Cl)cc1NC(=S)NCCc1c[nH]c2ccccc12	none
CNC(=O)c1ccc(-c2sc3nc(N4CCOCC4)c4c(c3c2N)CCCC4)o1	RAM inhibit 9.3
CCOc1ccccc1C(=O)N[C@H](C(=O)Nc1cc(S(=O)(=O)N(C)C)ccc1OC)C(C)C	none (no result: NPY Y2 blocker)
COC(C(=O)N/N=C(\C)CC(=O)Nc1ccc(N(C)C)cc1)c1ccccc1 (configuration not stated)	none (no result: NPY Y2 blocker)
CC(=O)Oc1ccc2c(c1)Oc1cc(OC(C)=O)ccc1C21OC(=O)c2ccccc21	NPY Y1 blocker 32, NPY Y2 blocker 79
CC(C)(C)c1cc(C(c2cccnc2)N2CCN(CCO)CC2)cc(C(C)(C)C)c1O (configuration not stated)	WT yeast gro inh 72
CCOc1cc(/C=C2/C(=O)ON=C2C)ccc1OCc1ccc(F)cc1	RAM inhibit 9.9
CNc1ccccc1C(C)(C)c1cc(-c2cccc(OC)c2)no1	WT yeast gro inh 63 (no result: NPY Y2 blocker)
Cc1ccc(S(=O)(=O)O/N=C2\CCCc3ccccc32)cc1	none
Cc1cc(NC(=O)c2ccc(S(=O)(=O)N3CCc4ccccc43)cc2)no1	none (no result: NPY Y2 blocker)
Cc1ccccc1Nc1c(-c2ccncc2)nc2ccc(Cl)cn12	NPY1 pot ag 54, NPY2 pot ag 45 (no result: NPY Y2 blocker)
